ChEMBL document CHEMBL4257472, “Antitumor effect of sikokianin C, a selective cystathionine β-synthase inhibitor, against human colon cancer in vitro and in vivo” (Medchemcomm, 2018)
One block for each molecule: values may come before it. Active and inactive are the calls of the source. The calls are words filed in the database; no cut-off is given here.

Legend:
[1] = molecular target: T1, Cystathionine beta-synthase (Homo sapiens) (UniProt P35520); assay: Competitive inhibition of full-length GST-fused human CBS up to 10 uM using […] as substrate by Lineweaver-burk plot analysis
T1 sequence (whole entry): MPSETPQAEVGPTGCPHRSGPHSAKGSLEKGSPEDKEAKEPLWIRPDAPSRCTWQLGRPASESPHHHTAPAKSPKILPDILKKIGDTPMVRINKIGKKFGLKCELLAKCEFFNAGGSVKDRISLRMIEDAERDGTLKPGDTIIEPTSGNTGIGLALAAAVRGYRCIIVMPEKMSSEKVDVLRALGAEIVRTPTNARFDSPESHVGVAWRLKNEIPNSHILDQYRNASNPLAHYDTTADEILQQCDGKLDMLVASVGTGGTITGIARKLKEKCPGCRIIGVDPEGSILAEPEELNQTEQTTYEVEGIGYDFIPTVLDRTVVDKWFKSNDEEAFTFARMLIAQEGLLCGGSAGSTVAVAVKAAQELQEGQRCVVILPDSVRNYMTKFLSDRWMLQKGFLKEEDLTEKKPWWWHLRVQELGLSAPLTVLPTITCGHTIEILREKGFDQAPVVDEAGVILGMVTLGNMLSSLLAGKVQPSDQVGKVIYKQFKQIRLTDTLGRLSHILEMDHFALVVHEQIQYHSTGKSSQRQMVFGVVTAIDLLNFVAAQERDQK

[2] = molecular target: T2, Cystathionine beta-synthase (Homo sapiens, UniProt P35520); assay: Inhibition of full-length GST-fused human CBS assessed as reduction in H2S production using 2 mM […] as substrate preincubated for 3 mins followed by substrate addition
T2 sequence (P35520 whole entry): T1 sequence (whole entry)
Method in brief: (§1)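 Lead sulfide H2S assay on purified human CBS (5 μg, wild-type or alanine mutant) in 200 μL of 50 mM HEPES pH 7.4 with 5% DMSO and 0.4 mM lead nitrate. Enzyme and 2 mM homocysteine preincubated 3 min at 37 °C, then 2 mM cysteine added. Lead sulfide read at 390 nm (ε 5500 M−1 cm−1). Activity is relative to a DMSO control, mean ± SD (n = 3). The detergent test included 0.01% Triton X-100.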

[3] = molecular target: T2, Cystathionine beta-synthase; assay: Inhibition of full-length GST-fused human CBS assessed as reduction in H2S production using 20 mM […] as substrate preincubated for 3 mins followed by substrate addition
Method in brief: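 Same lead sulfide H2S assay on purified human wild-type CBS (5 μg, 50 mM HEPES pH 7.4, 5% DMSO, 0.4 mM lead nitrate, 37 °C), with cysteine raised to 20 mM and homocysteine kept at 2 mM. Lead sulfide read at 390 nm.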

[4] = molecular target: T2, Cystathionine beta-synthase; assay: Inhibition of full-length GST-fused human CBS assessed as reduction in H2S production using […] as substrate preincubated for 3 mins followed by substrate addition measured in presence of Triton X-100; method in brief: as §1
[5] = molecular target: Cystathionine beta-synthase (Homo sapiens, UniProt P35520, T193A); assay: Inhibition of human CBS T193A mutant assessed as reduction in H2S production using […] as substrate preincubated for 3 mins followed by substrate addition; method in brief: as §1
[6] = molecular target: Cystathionine beta-synthase (Homo sapiens, UniProt P35520, N194A); assay: Inhibition of human CBS N194A mutant assessed as reduction in H2S production using 2 mM […] as substrate preincubated for 3 mins followed by substrate addition; method in brief: as §1
[7] = molecular target: Cystathionine beta-synthase (Homo sapiens, UniProt P35520, H203A); assay: Inhibition of human CBS H203A mutant assessed as reduction in H2S production using […] preincubated for 3 mins followed by substrate addition; method in brief: as §1
[8] = molecular target: Cystathionine beta-synthase (Homo sapiens, UniProt P35520, Y223A); assay: Inhibition of human CBS Y223A mutant assessed as reduction in H2S production using 2 mM […] as substrate preincubated for 3 mins followed by substrate addition; method in brief: as §1
[9] = molecular target: Cystathionine beta-synthase (Homo sapiens, UniProt P35520, Y308A); assay: Inhibition of human CBS Y308A mutant assessed as reduction in H2S production using 2 mM […] as substrate preincubated for 3 mins followed by substrate addition; method in brief: as §1
Homo sapiens [10] = species on record: Homo sapiens; assay: Selectivity ratio of IC50 for human CBS H203A mutant to IC50 for full-length GST-fused human CBS
Homo sapiens [11] = species on record: Homo sapiens; assay: Selectivity ratio of IC50 for human CBS Y308A mutant to IC50 for full-length GST-fused human CBS
HT-29 [12] = assay: Antiproliferative activity against human HT-29 cells after 24 hrs by CCK8 assay; format: functional, cell-based; details: HT-29, 24 h
Method in brief: (§2)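 HT29 cells grown in DMEM with 10% FBS and 1% penicillin–streptomycin, 37 °C, 5% CO2. Seeded at 1 × 10^4 cells/well, cultured 24 h, then exposed to varying compound concentrations for 24 h. CCK-8 added for 2 h at 37 °C and OD450 read. Viability expressed as % of untreated medium control. IC50 fitted from means ± SD (n = 4). Knockdown cells were transfected with CBS siRNA for 48 h beforehand.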

HT-29 [13] = assay: Antiproliferative activity against human HT-29 cells harboring CBS SiRNA after 24 hrs by CCK8 assay; format: functional, cell-based; details: HT-29, 24 h; method in brief: as §2
[14] = Selectivity ratio of IC50 for human HT-29 cells harboring CBS SiRNA to IC50 for human HT-29 cells; format: functional
HT-29 [15] = assay: Induction of apoptosis in human HT-29 cells at 0.5 uM after 24 hrs by Annexin V-FITC/propidium iodide staining based flow cytometry relative to control; format: functional
Method in brief: (§3)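 HT29 cells seeded at 5 × 10^5 per well and treated 24 h with 0.5, 1 or 2 μM compound. Cells trypsinized, washed in cold PBS, stained with FITC–Annexin V and PI for 15 min in the dark at room temperature. 10 000 cells analysed by flow cytometry. Annexin V-positive percentage reported as mean ± SD of three independent experiments.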

HT-29 [16] = assay: Induction of apoptosis in human HT-29 cells at 1 uM after 24 hrs by Annexin V-FITC/propidium iodide staining based flow cytometry relative to control; format: functional; method in brief: as §3
HT-29 [17] = assay: Induction of apoptosis in human HT-29 cells at 2 uM after 24 hrs by Annexin V-FITC/propidium iodide staining based flow cytometry relative to control; format: functional; method in brief: as §3
HT-29 [18] = assay: Induction of apoptosis in human HT-29 cells after 24 hrs by Annexin V-FITC/propidium iodide staining based flow cytometry; format: functional, cell-based; method in brief: as §3
Mus musculus [19] = assay: Toxicity in BALB/c nude mouse xenografted with human HT-29 cells assessed as effect on body weight at 3 to 10 mg/kg, sc administered once daily for 6 days followed by 1 day interval and subsequent dosing for 6 days; format: organism-based; details: in vivo
Method in brief: (§4)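 Male BALB/c nude mice, five weeks old, given s.c. HT29 cells (100 μL of 1 × 10^7 cells/mL) in the right armpit. Randomized when tumours reached about 100 mm3. Daily s.c. dosing at 3 or 10 mg/kg/d, vehicle 1% DMSO with 0.5% carboxymethylcellulose in PBS, 6 d on and 1 d off, 12 treatments in total, n = 6. Tumour volume by calipers (0.5 × L × W²) and body weight monitored. Tumours excised and weighed on day 28.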

HT-29 [20] = assay: Antitumor activity against human HT-29 cells xenografted in sc dosed BALB/c nude mouse assessed as tumor growth inhibition administered once daily for 6 days followed by 1 day interval and subsequent dosing for 6 days; format: functional, organism-based; method in brief: as §4
HT-29 [21] = assay: Antitumor activity against human HT-29 cells xenografted in BALB/c nude mouse assessed as reduction in tumor weight at 10 mg/kg, sc administered once daily for 6 days followed by 1 day interval and subsequent dosing for 6 days relative to control; format: functional; design: scale not given: the % may be the effect or the level left; method in brief: as §4
[22] = molecular target: T1, Cystathionine beta-synthase (Homo sapiens); assay: Non-competitive inhibition of full-length GST-fused human CBS using […] as substrate by Lineweaver-burk plot analysis
Mus musculus [23] = assay: Toxicity in BALB/c nude mouse xenografted with human HT-29 cells assessed as effect on body weight at 10 mg/kg, sc administered once daily for 6 days followed by 1 day interval and subsequent dosing for 6 days; format: organism-based; details: in vivo; method in brief: as §4
HT-29 [24] = assay: Antitumor activity against human HT-29 cells xenografted in BALB/c nude mouse assessed as tumor growth inhibition at 10 mg/kg, sc administered once daily for 6 days followed by 1 day interval and subsequent dosing for 6 days; format: functional, organism-based; method in brief: as §4

Chain of Cystathionine beta-synthase (Homo sapiens, UniProt P35520, H203A) (P35520 whole entry H203A): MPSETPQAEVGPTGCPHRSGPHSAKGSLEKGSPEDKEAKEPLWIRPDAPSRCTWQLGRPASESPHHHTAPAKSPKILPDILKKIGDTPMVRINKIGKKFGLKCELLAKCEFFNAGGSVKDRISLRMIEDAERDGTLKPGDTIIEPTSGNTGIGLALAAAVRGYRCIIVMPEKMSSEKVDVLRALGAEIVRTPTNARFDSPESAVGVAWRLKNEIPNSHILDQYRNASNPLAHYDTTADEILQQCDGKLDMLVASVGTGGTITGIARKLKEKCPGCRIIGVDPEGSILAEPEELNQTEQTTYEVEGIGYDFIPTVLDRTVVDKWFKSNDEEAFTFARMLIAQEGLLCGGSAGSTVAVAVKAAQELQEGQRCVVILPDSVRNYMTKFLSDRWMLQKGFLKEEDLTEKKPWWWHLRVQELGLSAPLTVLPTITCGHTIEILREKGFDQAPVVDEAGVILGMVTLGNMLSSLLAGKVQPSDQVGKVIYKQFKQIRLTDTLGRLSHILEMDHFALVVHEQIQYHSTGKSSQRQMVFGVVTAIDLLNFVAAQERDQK
Chain of Cystathionine beta-synthase (Homo sapiens, UniProt P35520, N194A) (P35520 whole entry N194A): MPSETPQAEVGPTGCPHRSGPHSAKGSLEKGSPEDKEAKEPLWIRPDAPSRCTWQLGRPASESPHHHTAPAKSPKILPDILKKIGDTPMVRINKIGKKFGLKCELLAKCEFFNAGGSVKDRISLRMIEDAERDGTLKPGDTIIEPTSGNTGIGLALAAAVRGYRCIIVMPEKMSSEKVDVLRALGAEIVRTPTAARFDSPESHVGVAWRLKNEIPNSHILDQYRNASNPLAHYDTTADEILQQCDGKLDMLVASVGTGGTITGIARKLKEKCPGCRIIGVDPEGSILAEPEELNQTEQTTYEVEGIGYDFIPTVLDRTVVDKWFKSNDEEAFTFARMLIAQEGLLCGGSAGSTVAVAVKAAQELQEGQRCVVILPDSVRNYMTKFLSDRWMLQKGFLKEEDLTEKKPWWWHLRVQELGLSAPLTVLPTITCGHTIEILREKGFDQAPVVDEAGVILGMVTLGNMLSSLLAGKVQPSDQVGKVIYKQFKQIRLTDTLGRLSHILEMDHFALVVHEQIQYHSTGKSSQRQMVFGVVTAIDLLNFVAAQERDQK
Chain of Cystathionine beta-synthase (Homo sapiens, UniProt P35520, Y308A) (P35520 whole entry Y308A, the tested form may be a part): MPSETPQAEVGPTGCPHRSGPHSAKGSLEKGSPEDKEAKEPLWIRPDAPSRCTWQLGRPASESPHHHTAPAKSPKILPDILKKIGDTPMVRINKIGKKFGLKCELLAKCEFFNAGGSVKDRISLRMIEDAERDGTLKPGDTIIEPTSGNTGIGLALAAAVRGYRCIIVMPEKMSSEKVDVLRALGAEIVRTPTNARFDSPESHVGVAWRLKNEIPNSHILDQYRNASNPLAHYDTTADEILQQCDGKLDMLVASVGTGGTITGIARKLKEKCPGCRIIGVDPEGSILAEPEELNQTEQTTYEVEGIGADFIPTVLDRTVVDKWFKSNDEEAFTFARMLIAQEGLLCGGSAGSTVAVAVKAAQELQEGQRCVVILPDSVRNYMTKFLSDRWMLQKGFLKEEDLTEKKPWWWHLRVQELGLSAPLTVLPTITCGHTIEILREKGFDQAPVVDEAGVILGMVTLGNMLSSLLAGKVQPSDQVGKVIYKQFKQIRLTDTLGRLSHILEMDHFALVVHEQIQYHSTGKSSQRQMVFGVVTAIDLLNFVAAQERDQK
Chain of Cystathionine beta-synthase (Homo sapiens, UniProt P35520, Y223A) (P35520 whole entry Y223A): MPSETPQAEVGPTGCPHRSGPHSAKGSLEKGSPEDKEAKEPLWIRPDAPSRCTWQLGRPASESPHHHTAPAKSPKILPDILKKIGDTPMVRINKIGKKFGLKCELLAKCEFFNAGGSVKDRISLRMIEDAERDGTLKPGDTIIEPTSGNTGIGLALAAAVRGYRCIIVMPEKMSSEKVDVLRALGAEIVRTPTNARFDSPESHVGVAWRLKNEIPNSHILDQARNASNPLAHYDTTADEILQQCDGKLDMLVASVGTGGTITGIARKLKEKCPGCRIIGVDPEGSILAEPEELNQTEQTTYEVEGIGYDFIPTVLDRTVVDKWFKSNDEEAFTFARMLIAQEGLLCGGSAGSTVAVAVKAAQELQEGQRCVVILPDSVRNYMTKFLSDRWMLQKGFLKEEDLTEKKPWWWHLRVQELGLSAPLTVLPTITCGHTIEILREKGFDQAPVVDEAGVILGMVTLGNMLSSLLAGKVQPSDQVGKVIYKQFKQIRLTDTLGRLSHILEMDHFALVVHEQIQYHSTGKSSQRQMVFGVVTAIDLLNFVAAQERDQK
Chain of Cystathionine beta-synthase (Homo sapiens, UniProt P35520, T193A) (P35520 whole entry T193A): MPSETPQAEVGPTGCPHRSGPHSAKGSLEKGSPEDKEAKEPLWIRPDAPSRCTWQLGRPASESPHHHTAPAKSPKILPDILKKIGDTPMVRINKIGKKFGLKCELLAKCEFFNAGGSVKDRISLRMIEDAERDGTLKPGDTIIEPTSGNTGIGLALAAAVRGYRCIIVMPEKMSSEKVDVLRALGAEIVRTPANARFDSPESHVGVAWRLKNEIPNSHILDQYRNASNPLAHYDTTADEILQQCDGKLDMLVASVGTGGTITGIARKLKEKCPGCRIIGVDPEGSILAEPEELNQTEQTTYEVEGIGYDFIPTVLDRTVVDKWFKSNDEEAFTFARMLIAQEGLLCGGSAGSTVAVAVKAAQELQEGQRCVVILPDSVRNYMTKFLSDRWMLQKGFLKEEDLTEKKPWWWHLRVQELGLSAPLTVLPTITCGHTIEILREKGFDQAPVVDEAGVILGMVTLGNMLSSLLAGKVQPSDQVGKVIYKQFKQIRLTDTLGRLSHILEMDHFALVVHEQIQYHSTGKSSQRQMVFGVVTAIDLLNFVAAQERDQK

inhibition [1]: Active
IC50 [2]: 0.9 µM
IC50 [3]: 5.5 µM
IC50 [4]: 1.4 µM
IC50 [5]: 11.2 µM
IC50 [6]: 18.7 µM
IC50 [7]: 43 µM
IC50 [8]: 16.9 µM
IC50 [9]: 24 µM
Ratio IC50 (Homo sapiens [10]): 48
Ratio IC50 (Homo sapiens [11]): 27
IC50 (HT-29 [12]): 1.6 µM
IC50 (HT-29 [13]): 4.7 µM
Structure (SMILES): COc1ccc([C@H]2Oc3cc(O)cc(O)c3C(=O)[C@@H]2[C@H]2C(=O)c3c(O)cc(O)cc3O[C@@H]2c2ccc(O)cc2)cc1 [SIKOKIANIN C]
Ratio IC50 [14]: 3
Activity (HT-29 [15]): 17.1%
Activity (HT-29 [16]): 22%
Activity (HT-29 [17]): 31.5%
Activity (HT-29 [18]): Dose-dependent effect
Activity (Mus musculus [19]): Non-Toxic
Activity (HT-29 [20]): Dose-dependent effect
Activity (HT-29 [21]): 46%

IC50 [2]: 7.5 µM
inhibition [22]: Active
IC50 (HT-29 [12]): 159 µM
IC50 (HT-29 [13]): 287 µM
Structure (SMILES): NOCC(=O)O [CARBOXYMETHOXYLAMINE]
Activity (Mus musculus [23]): Non-Toxic
TGI (HT-29 [24]): Active
Activity (HT-29 [21]): 44%
